Consider 25 compounds from ChEMBL document CHEMBL1134287, “Design and pharmacological activity of phosphinic acid based NAALADase inhibitors” (J Med Chem, 2001).

Glutamate carboxypeptidase 2, sequence (P70627 whole entry): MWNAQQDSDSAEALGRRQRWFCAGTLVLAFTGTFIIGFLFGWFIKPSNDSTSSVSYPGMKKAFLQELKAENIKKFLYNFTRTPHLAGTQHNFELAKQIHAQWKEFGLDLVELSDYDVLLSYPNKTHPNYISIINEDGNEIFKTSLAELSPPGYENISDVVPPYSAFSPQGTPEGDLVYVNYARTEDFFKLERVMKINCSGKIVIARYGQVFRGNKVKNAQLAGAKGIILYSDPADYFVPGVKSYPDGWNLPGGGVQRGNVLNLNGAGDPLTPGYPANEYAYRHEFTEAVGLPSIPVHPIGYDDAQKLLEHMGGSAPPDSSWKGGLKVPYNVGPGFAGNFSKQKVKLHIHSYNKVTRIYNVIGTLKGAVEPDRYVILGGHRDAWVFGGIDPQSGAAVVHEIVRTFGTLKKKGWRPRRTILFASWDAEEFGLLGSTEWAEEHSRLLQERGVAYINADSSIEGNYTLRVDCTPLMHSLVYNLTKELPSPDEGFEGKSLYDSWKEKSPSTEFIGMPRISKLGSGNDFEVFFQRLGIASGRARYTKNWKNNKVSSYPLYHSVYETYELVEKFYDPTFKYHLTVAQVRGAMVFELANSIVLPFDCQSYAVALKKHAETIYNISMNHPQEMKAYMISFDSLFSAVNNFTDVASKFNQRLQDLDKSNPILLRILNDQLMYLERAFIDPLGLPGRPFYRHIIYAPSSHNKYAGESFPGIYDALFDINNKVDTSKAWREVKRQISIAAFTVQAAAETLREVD

For the assay, the target named is Glutamate carboxypeptidase 2 (Rattus norvegicus, UniProt P70627). Put plainly: Inhibitory concentration against rat brain NAALADase (Folate hydrolase). In outline:
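IC50 values were determined by a method described elsewhere, from two to four independent determinations each. The values refer to racemic material.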
`O=C(O)CCC(CP(=O)(O)CCc1ccccc1)C(=O)O` (stereo not given): half-maximal inhibition (IC50) required 149 nM. In the case of `CCCP(=O)(O)CC(CCC(=O)O)C(=O)O` (stereo not given) it was 360 nM; in that of `O=C(O)CCC(CP(=O)(O)CNCc1ccccc1)C(=O)O` (stereo not given), 59 nM. In the case of `Nc1cccc(CP(=O)(O)CC(CCC(=O)O)C(=O)O)c1` (stereo not given) it was 143 nM; in that of `O=C(O)CCC(CP(=O)(O)CC(CCC(=O)O)C(=O)O)C(=O)O` (stereo not given), 0.5 nM. In the case of `CC(CP(=O)(O)CC(CCC(=O)O)C(=O)O)C(=O)O` (stereo not given) it was 1.5 nM; in that of `CC(CP(=O)(O)CC(CCC(=O)O)C(=O)O)C(=O)OCc1ccccc1` (stereo not given), 95 nM; in that of `O=C(O)CCC(CP(=O)(O)C(O)c1ccncc1)C(=O)O` (stereo not given), 10 nM. Compound `O=C(O)CCC(CP(=O)(O)Cc1cc(F)cc(F)c1)C(=O)O` (stereo not given) yielded an IC50 of 49 nM. In the case of `O=C(O)CCC(CP(=O)(O)Cc1ccccc1F)C(=O)O` (stereo not given) it was 156 nM; in that of `O=C(O)C(CCc1ccccc1)CP(=O)(O)O` (stereo not given), 199 nM; in that of `N#CCCC(CP(=O)(O)O)C(=O)O` (stereo not given), 335 nM. For `O=C(O)CCC(CP(=O)(O)C(O)c1cccc(F)c1)C(=O)O` (stereo not given), the IC50 was 16 nM. This IC50 lies about 21-fold lower than the previous one.

`O=C(O)CCCC(CP(=O)(O)O)C(=O)O` (stereo not given) registered an IC50 of 185 nM.

Take `Cc1ccc(CP(=O)(O)CC(CCC(=O)O)C(=O)O)cc1` (stereo not given): the half-inhibitory concentration (IC50) was 68 nM. In the case of `O=C(O)C(Cc1ccccc1)CP(=O)(O)O` (stereo not given) it was 548 nM. With `O=C(O)CC(CP(=O)(O)O)C(=O)O` (stereo not given), half-maximal inhibition (IC50) required 2200 nM.

As to `O=C(O)C(Cc1cccc(O)c1)CP(=O)(O)O` (stereo not given), inhibition was half-maximal at 508 nM (IC50). Compared with the last compound, the IC50 is about 4.3-fold lower. `O=C(O)CCC(CP(=O)(O)Cc1cc(C(F)(F)F)cc(C(F)(F)F)c1)C(=O)O` (stereo not given) registered an IC50 of 55 nM. Compared with the last compound, the IC50 is about 9.2-fold lower. `O=C(O)CCC(CP(=O)(O)c1ccccc1)C(=O)O` (stereo not given) registered an IC50 of 2930 nM.

`O=C(O)CCC(CP(=O)(O)CC(Cc1ccccc1)C(=O)O)C(=O)O` (stereo not given) returned an IC50 of 2 nM.

Turning to `O=C(O)CCC(CP(=O)(O)Cc1c(F)c(F)c(F)c(F)c1F)C(=O)O` (stereo not given), inhibition was half-maximal at 82 nM (IC50). In the case of `O=C(O)C(CCC1N=NN=N1)CP(=O)(O)O` (stereo not given) it was 175 nM; in that of `O=C(O)CCC(CP(=O)(O)Cc1ccccc1)C(=O)O` (stereo not given), 53 nM; in that of `COc1ccc(NCP(=O)(O)CC(CCC(=O)O)C(=O)O)cc1` (stereo not given), 3 nM.

As a reminder, the IC50 is the concentration that gives 50% inhibition. The low end stands for higher potency, the high end for lower potency.
